Reference: ChEMBL document CHEMBL4689842, “EUbOPEN Chemogenomics Library wave 1” (2021)

System: Fibroblast
Experiment: Multiplex assay against human fibroblast
Format: toxicity, cell-based
Procedure, shortened: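 Hoechst33342, BioTracker Green Microtubule Cytoskeleton Dye, MitoTracker Red and Annexin V Alexa Fluor 680 were added to live cells at seeding, and imaging on a CQ1 microscope at 37°C and 5% CO2 followed compound addition. Gating by CellPathfinder machine learning separated cells into Hoechst high-intensity objects or normal cells, then normal cells into healthy, pyknosed or fragmented nuclei, then pyknosed cells into mitotic or apoptotic. Per cents of healthy-nucleus cells are reported for the tubulin, mitochondrial-mass and membrane-permeability phenotypes.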

[1] = 12 h, 1 µM, compound concentration 1 uM, replicate 1
[2] = 12 h, 1 µM, compound concentration 1 uM, replicate 2
[3] = 12 h, 10 µM, compound concentration 10 uM, replicate 1
[4] = 12 h, 10 µM, compound concentration 10 uM, replicate 2
[5] = 24 h, 1 µM, compound concentration 1 uM, replicate 1
[6] = 24 h, 1 µM, compound concentration 1 uM, replicate 2
[7] = 24 h, 10 µM, compound concentration 10 uM, replicate 1
[8] = 24 h, 10 µM, compound concentration 10 uM, replicate 2
[9] = 48 h, 1 µM, compound concentration 1 uM, replicate 1
[10] = 48 h, 1 µM, compound concentration 1 uM, replicate 2
[11] = 48 h, 10 µM, compound concentration 10 uM, replicate 1
[12] = 48 h, 10 µM, compound concentration 10 uM, replicate 2

## Cl.NC[C@@H]1O[C@H](C23CC4CC(CC(C4)C2)C3)Cc2c1ccc(O)c2O
[1]
  Population Apoptotic (%): 60%
  Population Fragmented Nuclei (%): 28%
  Population Healthy Nuclei (%): 51%
  Population Hoechst High Intensity Objects (%): 12%
  Population Membrane Permeable-Phenotype (%): 16%
  Population Mitochondria Different-Phenotype (%): 1%
  Population Mitotic Cells (%): 40%
  Population Normal (%): 87%
  Population Pyknosed Nuclei (%): 20%
  Population Tubulin-Different-Phenotype (%): 24%
  Total Cell Count: 171
[2]
  Population Apoptotic (%): 0%
  Population Fragmented Nuclei (%): 6%
  Population Healthy Nuclei (%): 91%
  Population Hoechst High Intensity Objects (%): 3%
  Population Membrane Permeable-Phenotype (%): 2%
  Population Mitochondria Different-Phenotype (%): 9%
  Population Mitotic Cells (%): 100%
  Population Normal (%): 96%
  Population Pyknosed Nuclei (%): 2%
  Population Tubulin-Different-Phenotype (%): 10%
  Total Cell Count: 95
[3]
  Population Apoptotic (%): 44%
  Population Fragmented Nuclei (%): 29%
  Population Healthy Nuclei (%): 42%
  Population Hoechst High Intensity Objects (%): 15%
  Population Membrane Permeable-Phenotype (%): 8%
  Population Mitochondria Different-Phenotype (%): 9%
  Population Mitotic Cells (%): 55%
  Population Normal (%): 84%
  Population Pyknosed Nuclei (%): 28%
  Population Tubulin-Different-Phenotype (%): 46%
  Total Cell Count: 205
[4]
  Population Apoptotic (%): 52%
  Population Fragmented Nuclei (%): 39%
  Population Healthy Nuclei (%): 32%
  Population Hoechst High Intensity Objects (%): 10%
  Population Membrane Permeable-Phenotype (%): 9%
  Population Mitochondria Different-Phenotype (%): 22%
  Population Mitotic Cells (%): 47%
  Population Normal (%): 89%
  Population Pyknosed Nuclei (%): 27%
  Population Tubulin-Different-Phenotype (%): 27%
  Total Cell Count: 76
[5]
  Population Apoptotic (%): 50%
  Population Fragmented Nuclei (%): 32%
  Population Healthy Nuclei (%): 55%
  Population Hoechst High Intensity Objects (%): 14%
  Population Membrane Permeable-Phenotype (%): 14%
  Population Mitochondria Different-Phenotype (%): 0%
  Population Mitotic Cells (%): 50%
  Population Normal (%): 85%
  Population Pyknosed Nuclei (%): 12%
  Population Tubulin-Different-Phenotype (%): 26%
  Total Cell Count: 213
[6]
  Population Apoptotic (%): 42%
  Population Fragmented Nuclei (%): 8%
  Population Healthy Nuclei (%): 85%
  Population Hoechst High Intensity Objects (%): 2%
  Population Membrane Permeable-Phenotype (%): 5%
  Population Mitochondria Different-Phenotype (%): 10%
  Population Mitotic Cells (%): 57%
  Population Normal (%): 97%
  Population Pyknosed Nuclei (%): 6%
  Population Tubulin-Different-Phenotype (%): 12%
  Total Cell Count: 114
[7]
  Population Apoptotic (%): 58%
  Population Fragmented Nuclei (%): 17%
  Population Healthy Nuclei (%): 52%
  Population Hoechst High Intensity Objects (%): 29%
  Population Membrane Permeable-Phenotype (%): 5%
  Population Mitochondria Different-Phenotype (%): 16%
  Population Mitotic Cells (%): 41%
  Population Normal (%): 70%
  Population Pyknosed Nuclei (%): 30%
  Population Tubulin-Different-Phenotype (%): 50%
  Total Cell Count: 181
[8]
  Population Apoptotic (%): 92%
  Population Fragmented Nuclei (%): 50%
  Population Healthy Nuclei (%): 29%
  Population Hoechst High Intensity Objects (%): 18%
  Population Membrane Permeable-Phenotype (%): 26%
  Population Mitochondria Different-Phenotype (%): 26%
  Population Mitotic Cells (%): 7%
  Population Normal (%): 81%
  Population Pyknosed Nuclei (%): 20%
  Population Tubulin-Different-Phenotype (%): 26%
  Total Cell Count: 80
[9]
  Population Apoptotic (%): 87%
  Population Fragmented Nuclei (%): 36%
  Population Healthy Nuclei (%): 59%
  Population Hoechst High Intensity Objects (%): 11%
  Population Membrane Permeable-Phenotype (%): 10%
  Population Mitotic Cells (%): 12%
  Population Normal (%): 88%
  Population Pyknosed Nuclei (%): 4%
  Population Tubulin-Different-Phenotype (%): 13%
  Total Cell Count: 212
[10]
  Population Apoptotic (%): 100%
  Population Fragmented Nuclei (%): 21%
  Population Healthy Nuclei (%): 77%
  Population Hoechst High Intensity Objects (%): 10%
  Population Membrane Permeable-Phenotype (%): 16%
  Population Mitochondria Different-Phenotype (%): 0%
  Population Mitotic Cells (%): 0%
  Population Normal (%): 89%
  Population Pyknosed Nuclei (%): 0%
  Population Tubulin-Different-Phenotype (%): 21%
  Total Cell Count: 114
[11]
  Population Apoptotic (%): 66%
  Population Fragmented Nuclei (%): 32%
  Population Healthy Nuclei (%): 43%
  Population Hoechst High Intensity Objects (%): 24%
  Population Membrane Permeable-Phenotype (%): 50%
  Population Mitochondria Different-Phenotype (%): 5%
  Population Mitotic Cells (%): 33%
  Population Normal (%): 75%
  Population Pyknosed Nuclei (%): 23%
  Population Tubulin-Different-Phenotype (%): 46%
  Total Cell Count: 169
[12]
  Population Apoptotic (%): 100%
  Population Fragmented Nuclei (%): 50%
  Population Healthy Nuclei (%): 48%
  Population Hoechst High Intensity Objects (%): 17%
  Population Membrane Permeable-Phenotype (%): 14%
  Population Mitochondria Different-Phenotype (%): 1%
  Population Mitotic Cells (%): 0%
  Population Normal (%): 82%
  Population Pyknosed Nuclei (%): 1%
  Population Tubulin-Different-Phenotype (%): 43%
  Total Cell Count: 236

## Cc1ccc(NC(=O)Nc2cc(C(F)(F)F)ccc2F)cc1Nc1ccc2c(c1)NC(=O)/C2=C\c1ccc[nH]1
[1]
  Population Apoptotic (%): 36%
  Population Fragmented Nuclei (%): 13%
  Population Healthy Nuclei (%): 59%
  Population Hoechst High Intensity Objects (%): 10%
  Population Membrane Permeable-Phenotype (%): 58%
  Population Mitochondria Different-Phenotype (%): 0%
  Population Mitotic Cells (%): 63%
  Population Normal (%): 89%
  Population Pyknosed Nuclei (%): 27%
  Population Tubulin-Different-Phenotype (%): 36%
  Total Cell Count: 178
[2]
  Population Apoptotic (%): 100%
  Population Fragmented Nuclei (%): 60%
  Population Healthy Nuclei (%): 36%
  Population Hoechst High Intensity Objects (%): 50%
  Population Membrane Permeable-Phenotype (%): 63%
  Population Mitochondria Different-Phenotype (%): 18%
  Population Mitotic Cells (%): 0%
  Population Normal (%): 49%
  Population Pyknosed Nuclei (%): 3%
  Population Tubulin-Different-Phenotype (%): 54%
  Total Cell Count: 61
[3]
  Population Apoptotic (%): 66%
  Population Fragmented Nuclei (%): 15%
  Population Healthy Nuclei (%): 52%
  Population Hoechst High Intensity Objects (%): 17%
  Population Membrane Permeable-Phenotype (%): 4%
  Population Mitochondria Different-Phenotype (%): 3%
  Population Mitotic Cells (%): 33%
  Population Normal (%): 82%
  Population Pyknosed Nuclei (%): 32%
  Population Tubulin-Different-Phenotype (%): 5%
  Total Cell Count: 210
[4]
  Population Apoptotic (%): 20%
  Population Fragmented Nuclei (%): 50%
  Population Healthy Nuclei (%): 40%
  Population Hoechst High Intensity Objects (%): 20%
  Population Membrane Permeable-Phenotype (%): 0%
  Population Mitochondria Different-Phenotype (%): 19%
  Population Mitotic Cells (%): 80%
  Population Normal (%): 80%
  Population Pyknosed Nuclei (%): 9%
  Population Tubulin-Different-Phenotype (%): 0%
  Total Cell Count: 65
[5]
  Population Apoptotic (%): 28%
  Population Fragmented Nuclei (%): 10%
  Population Healthy Nuclei (%): 61%
  Population Hoechst High Intensity Objects (%): 8%
  Population Membrane Permeable-Phenotype (%): 51%
  Population Mitochondria Different-Phenotype (%): 0%
  Population Mitotic Cells (%): 71%
  Population Normal (%): 91%
  Population Pyknosed Nuclei (%): 27%
  Population Tubulin-Different-Phenotype (%): 31%
  Total Cell Count: 179
[6]
  Population Apoptotic (%): 100%
  Population Fragmented Nuclei (%): 61%
  Population Healthy Nuclei (%): 34%
  Population Hoechst High Intensity Objects (%): 55%
  Population Membrane Permeable-Phenotype (%): 55%
  Population Mitochondria Different-Phenotype (%): 11%
  Population Mitotic Cells (%): 0%
  Population Normal (%): 44%
  Population Pyknosed Nuclei (%): 3%
  Population Tubulin-Different-Phenotype (%): 55%
  Total Cell Count: 59
[7]
  Population Apoptotic (%): 51%
  Population Fragmented Nuclei (%): 18%
  Population Healthy Nuclei (%): 61%
  Population Hoechst High Intensity Objects (%): 17%
  Population Membrane Permeable-Phenotype (%): 5%
  Population Mitochondria Different-Phenotype (%): 3%
  Population Mitotic Cells (%): 48%
  Population Normal (%): 82%
  Population Pyknosed Nuclei (%): 20%
  Population Tubulin-Different-Phenotype (%): 5%
  Total Cell Count: 237
[8]
  Population Apoptotic (%): 50%
  Population Fragmented Nuclei (%): 54%
  Population Healthy Nuclei (%): 41%
  Population Hoechst High Intensity Objects (%): 29%
  Population Membrane Permeable-Phenotype (%): 0%
  Population Mitochondria Different-Phenotype (%): 5%
  Population Mitotic Cells (%): 50%
  Population Normal (%): 70%
  Population Pyknosed Nuclei (%): 4%
  Population Tubulin-Different-Phenotype (%): 10%
  Total Cell Count: 65
